Laboratory results as given in ChEMBL document CHEMBL4261600 (Eur J Med Chem, 2018).

How the values were obtained:
[1] = Antiproliferative activity against CHO cells after 72 hrs by Celltiter-Glo assay; type: cell-based, Cricetulus griseus; conditions: chinese hamster
How it was run: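 Cells seeded at 3000/well in 96-well plates, exposed to serially diluted compound for 72 h at 37 °C, 5% CO2. Viability read by CellTiter-Glo luminescence and normalized to DMSO control. GI50 derived from curve fit, mean of three independent measurements. Culture media: DMEM/10% FBS for adherent lines; IMDM for MV4-11 and MEC-1/2; RPMI 1640 for suspension lines and CHL.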

[2] = Oral bioavailability in mouse at 10 mg/kg by LC-MS/MS analysis; type: ADME, organism-based; conditions: in vivo
[3] = molecular target: Tyrosine-protein kinase ABL2 (Homo sapiens) (UniProt P42684); test: Binding affinity to wild-type human ABL2 (A248 to G542 residues) expressed in bacterial expression system assessed as remaining unbound target protein level at 1000 nM by Kinomescan method relative to control
How it was run: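 KINOMEscan competitive binding profile at 1 μM inhibitor. Remaining target binding reported as percent of DMSO control.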

[4] = molecular target: Tyrosine-protein kinase Blk (Homo sapiens) (UniProt P51451); test: Binding affinity to wild-type human partial length BLK (G211 to L503 residues) expressed in bacterial expression system assessed as remaining unbound target protein level at 1000 nM by Kinomescan method relative to control
How it was run: (§1)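 Profiled in a KINOMEscan binding panel with the inhibitor at a single concentration of 1 μM. Binding to each kinase was read out as percent of control, relative to a DMSO control. Strong binders were defined as those with a percent control value below 1.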

[5] = molecular target: Myotonin-protein kinase (Homo sapiens) (UniProt Q09013); test: Binding affinity to wild-type human partial length DMPK (V47 to V415 residues) expressed in bacterial expression system assessed as remaining unbound target protein level at 1000 nM by Kinomescan method relative to control
[6] = test system: Epidermal growth factor receptor (Homo sapiens), P00533 [L861Q]; test: Binding affinity to human partial length EGFR L861Q mutant (R669 to V1011 residues) expressed in bacterial expression system assessed as remaining unbound target protein level at 1000 nM by Kinomescan method relative to control
How it was run: (§2)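 KINOMEscan competition-binding profiling across the panel of 468 kinases and mutants, with inhibitor tested at 1 μM. Binding is expressed as percent of control, with DMSO as the reference control.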

[7] = molecular target: G protein-coupled receptor kinase 4 (Homo sapiens) (UniProt P32298); test: Binding affinity to wild-type human full length GRK4 (M1 to C578 residues) expressed in bacterial expression system assessed as remaining unbound target protein level at 1000 nM by Kinomescan method relative to control
How it was run: (§3)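 Single-point competition binding screen across a panel of 468 kinases and mutants, with the inhibitor at 1 μM. Binding is read out as percent of a DMSO control, and targets below 1 percent control were classed as strong binders.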

[8] = molecular target: Inhibitor of nuclear factor kappa-B kinase subunit beta (Homo sapiens) (UniProt O14920); test: Binding affinity to wild-type human full length IKK-beta (M1 to S756 residues) expressed in mammalian expression system assessed as remaining unbound target protein level at 1000 nM by Kinomescan method relative to control; how it was run: as §3
[9] = molecular target: Mitogen-activated protein kinase kinase kinase 10 (Homo sapiens) (UniProt Q02779); test: Binding affinity to wild-type human partial length MLK2 (V52 to W380 residues) expressed in bacterial expression system assessed as remaining unbound target protein level at 1000 nM by Kinomescan method relative to control
How it was run: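 KINOMEscan binding panel of 468 kinases/mutants. Inhibitor was tested at a single concentration of 1 μM. Binding is reported as percent of control, defined relative to a DMSO control.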

[10] = molecular target: Serine/threonine-protein kinase Nek6 (Homo sapiens) (UniProt Q9HC98); test: Binding affinity to wild-type human full length NEK6 (M8 to T313 residues) expressed in bacterial expression system assessed as remaining unbound target protein level at 1000 nM by Kinomescan method relative to control
How it was run: (§4)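 KINOMEscan competition binding profile across a panel of 468 kinases and mutants, with the inhibitor tested at a single concentration of 1 μM. Binding is reported as percent of control, meaning signal relative to a DMSO control.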

[11] = molecular target: 1-phosphatidylinositol 3-phosphate 5-kinase (Homo sapiens) (UniProt Q9Y2I7); test: Binding affinity to wild-type human partial length PIKFYVE (F1512 to C2098 residues) expressed in mammalian expression system assessed as remaining unbound target protein level at 1000 nM by Kinomescan method relative to control
[12] = test system: Mycobacterium tuberculosis; test: Binding affinity to wild-type Mycobacterium tuberculosis partial length PKNB (M1 to G279 residues) expressed in mammalian expression system assessed as remaining unbound target protein level at 1000 nM by Kinomescan method relative to control
How it was run: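 KINOMEscan competition binding panel run at 1 μM inhibitor; binding reported as percent of DMSO control (remaining target bound versus vehicle).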

[13] = molecular target: Serine/threonine-protein kinase D3 (Homo sapiens) (UniProt O94806); test: Binding affinity to wild-type human partial length PRKD3 (S543 to E863 residues) expressed in bacterial expression system assessed as remaining unbound target protein level at 1000 nM by Kinomescan method relative to control
[14] = molecular target: Interferon-induced, double-stranded RNA-activated protein kinase (Homo sapiens) (UniProt P19525); test: Binding affinity to wild-type human partial length PRKR (F247 to C551 residues) expressed in bacterial expression system assessed as remaining unbound target protein level at 1000 nM by Kinomescan method relative to control
[15] = test system: Proto-oncogene tyrosine-protein kinase receptor Ret (Homo sapiens), P07949 [V804L]; test: Binding affinity to human partial length RET V804L mutant (E713 to D1014 residues) expressed in bacterial expression system assessed as remaining unbound target protein level at 1000 nM by Kinomescan method relative to control; how it was run: as §2
[16] = molecular target: Ribosomal protein S6 kinase alpha-4 (Homo sapiens) (UniProt O75676); test: Binding affinity to wild-type human partial length C-terminal RPS6KA4 kinase domain 2 (M375 to T705 residues) expressed in mammalian expression system assessed as remaining unbound target protein level at 1000 nM by Kinomescan method relative to control; how it was run: as §1
[17] = molecular target: SRSF protein kinase 1 (Homo sapiens) (UniProt Q96SB4); test: Binding affinity to wild-type human full length SRPK1 (M1 to S655 residues) expressed in bacterial expression system assessed as remaining unbound target protein level at 1000 nM by Kinomescan method relative to control; how it was run: as §4
[18] = molecular target: Tyrosine-protein kinase Tec (Homo sapiens) (UniProt P42680); test: Binding affinity to wild-type human partial length TEC (L341 to D620 residues) expressed in bacterial expression system assessed as remaining unbound target protein level at 1000 nM by Kinomescan method relative to control
[19] = molecular target: TRAF2 and NCK-interacting protein kinase (Homo sapiens) (UniProt Q9UKE5); test: Binding affinity to wild-type human partial length TNIK (D4 to K311 residues) expressed in bacterial expression system assessed as remaining unbound target protein level at 1000 nM by Kinomescan method relative to control

G protein-coupled receptor kinase 4 (Homo sapiens), sequence (P32298 whole entry, looked up, the tested form may be a part): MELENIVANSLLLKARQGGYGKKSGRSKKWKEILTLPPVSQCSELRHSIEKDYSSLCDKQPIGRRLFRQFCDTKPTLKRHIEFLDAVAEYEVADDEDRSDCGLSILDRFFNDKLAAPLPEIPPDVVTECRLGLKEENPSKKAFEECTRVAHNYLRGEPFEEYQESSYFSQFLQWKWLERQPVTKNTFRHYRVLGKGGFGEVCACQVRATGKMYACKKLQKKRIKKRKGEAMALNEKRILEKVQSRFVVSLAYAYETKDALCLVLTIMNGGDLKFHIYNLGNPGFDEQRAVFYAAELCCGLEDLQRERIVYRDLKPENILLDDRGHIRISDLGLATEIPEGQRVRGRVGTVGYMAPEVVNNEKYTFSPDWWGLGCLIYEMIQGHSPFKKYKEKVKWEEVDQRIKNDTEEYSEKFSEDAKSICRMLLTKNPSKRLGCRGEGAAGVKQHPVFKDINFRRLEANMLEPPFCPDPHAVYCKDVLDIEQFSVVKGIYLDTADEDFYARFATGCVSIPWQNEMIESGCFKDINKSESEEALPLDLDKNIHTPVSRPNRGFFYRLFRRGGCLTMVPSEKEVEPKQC
Myotonin-protein kinase (Homo sapiens), sequence (Q09013 whole entry, the tested form may be a part): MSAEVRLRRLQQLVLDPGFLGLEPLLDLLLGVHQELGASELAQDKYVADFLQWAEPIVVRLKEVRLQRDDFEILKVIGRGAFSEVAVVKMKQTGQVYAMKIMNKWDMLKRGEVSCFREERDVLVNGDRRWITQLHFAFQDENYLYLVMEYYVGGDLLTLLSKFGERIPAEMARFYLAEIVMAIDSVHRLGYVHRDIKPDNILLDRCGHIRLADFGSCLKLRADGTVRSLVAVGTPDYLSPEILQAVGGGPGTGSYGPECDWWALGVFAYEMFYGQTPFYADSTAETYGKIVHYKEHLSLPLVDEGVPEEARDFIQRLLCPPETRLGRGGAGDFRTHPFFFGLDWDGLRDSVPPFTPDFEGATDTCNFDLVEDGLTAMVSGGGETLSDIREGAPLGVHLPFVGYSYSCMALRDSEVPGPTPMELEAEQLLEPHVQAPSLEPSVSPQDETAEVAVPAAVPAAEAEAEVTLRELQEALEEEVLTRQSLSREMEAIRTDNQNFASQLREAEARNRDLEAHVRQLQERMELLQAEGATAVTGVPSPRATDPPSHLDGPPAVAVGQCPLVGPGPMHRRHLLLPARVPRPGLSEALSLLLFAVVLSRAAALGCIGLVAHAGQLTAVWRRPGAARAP
Interferon-induced, double-stranded RNA-activated protein kinase (Homo sapiens), sequence (P19525 whole entry, the tested form may be a part): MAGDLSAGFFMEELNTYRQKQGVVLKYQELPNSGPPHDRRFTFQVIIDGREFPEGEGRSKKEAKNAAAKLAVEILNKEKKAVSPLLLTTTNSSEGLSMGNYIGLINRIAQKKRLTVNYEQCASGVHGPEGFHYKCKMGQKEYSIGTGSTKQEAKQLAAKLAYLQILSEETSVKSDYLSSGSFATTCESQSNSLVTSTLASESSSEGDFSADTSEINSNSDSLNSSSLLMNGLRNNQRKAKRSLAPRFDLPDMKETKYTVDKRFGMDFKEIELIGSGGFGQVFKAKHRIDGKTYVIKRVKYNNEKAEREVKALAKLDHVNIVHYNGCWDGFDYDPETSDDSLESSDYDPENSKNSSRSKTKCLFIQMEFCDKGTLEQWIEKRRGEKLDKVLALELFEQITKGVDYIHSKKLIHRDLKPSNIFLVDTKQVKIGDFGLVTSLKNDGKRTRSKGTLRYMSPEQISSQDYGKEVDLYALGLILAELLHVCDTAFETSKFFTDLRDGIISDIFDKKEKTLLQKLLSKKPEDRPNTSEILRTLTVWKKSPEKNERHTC
Mitogen-activated protein kinase kinase kinase 10 (Homo sapiens), sequence (Q02779 whole entry, looked up, the tested form may be a part): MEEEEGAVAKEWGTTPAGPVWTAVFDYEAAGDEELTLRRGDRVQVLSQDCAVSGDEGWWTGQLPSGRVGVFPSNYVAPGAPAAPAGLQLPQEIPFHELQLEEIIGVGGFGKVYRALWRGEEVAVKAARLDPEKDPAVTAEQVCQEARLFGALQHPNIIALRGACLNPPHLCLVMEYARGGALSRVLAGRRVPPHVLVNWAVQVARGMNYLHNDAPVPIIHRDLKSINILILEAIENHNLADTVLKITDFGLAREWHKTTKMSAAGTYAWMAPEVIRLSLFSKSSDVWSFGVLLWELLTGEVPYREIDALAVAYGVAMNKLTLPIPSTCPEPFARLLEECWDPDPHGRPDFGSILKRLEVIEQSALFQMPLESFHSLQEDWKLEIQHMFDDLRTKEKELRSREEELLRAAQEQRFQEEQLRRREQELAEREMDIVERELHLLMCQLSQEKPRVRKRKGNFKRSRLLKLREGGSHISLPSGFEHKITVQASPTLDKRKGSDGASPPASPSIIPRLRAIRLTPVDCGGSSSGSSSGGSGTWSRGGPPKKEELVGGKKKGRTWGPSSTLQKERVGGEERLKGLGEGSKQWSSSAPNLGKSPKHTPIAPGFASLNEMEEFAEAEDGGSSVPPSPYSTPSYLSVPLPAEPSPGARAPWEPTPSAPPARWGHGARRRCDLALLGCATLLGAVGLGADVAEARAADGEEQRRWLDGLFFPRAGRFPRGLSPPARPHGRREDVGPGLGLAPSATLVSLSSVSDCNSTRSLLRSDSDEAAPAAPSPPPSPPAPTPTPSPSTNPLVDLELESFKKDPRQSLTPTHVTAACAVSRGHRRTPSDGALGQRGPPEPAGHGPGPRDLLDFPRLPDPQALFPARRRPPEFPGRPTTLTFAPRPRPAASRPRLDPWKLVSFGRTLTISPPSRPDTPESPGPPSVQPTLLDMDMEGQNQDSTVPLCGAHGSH
Serine/threonine-protein kinase D3 (Homo sapiens), sequence (O94806 whole entry, the tested form may be a part): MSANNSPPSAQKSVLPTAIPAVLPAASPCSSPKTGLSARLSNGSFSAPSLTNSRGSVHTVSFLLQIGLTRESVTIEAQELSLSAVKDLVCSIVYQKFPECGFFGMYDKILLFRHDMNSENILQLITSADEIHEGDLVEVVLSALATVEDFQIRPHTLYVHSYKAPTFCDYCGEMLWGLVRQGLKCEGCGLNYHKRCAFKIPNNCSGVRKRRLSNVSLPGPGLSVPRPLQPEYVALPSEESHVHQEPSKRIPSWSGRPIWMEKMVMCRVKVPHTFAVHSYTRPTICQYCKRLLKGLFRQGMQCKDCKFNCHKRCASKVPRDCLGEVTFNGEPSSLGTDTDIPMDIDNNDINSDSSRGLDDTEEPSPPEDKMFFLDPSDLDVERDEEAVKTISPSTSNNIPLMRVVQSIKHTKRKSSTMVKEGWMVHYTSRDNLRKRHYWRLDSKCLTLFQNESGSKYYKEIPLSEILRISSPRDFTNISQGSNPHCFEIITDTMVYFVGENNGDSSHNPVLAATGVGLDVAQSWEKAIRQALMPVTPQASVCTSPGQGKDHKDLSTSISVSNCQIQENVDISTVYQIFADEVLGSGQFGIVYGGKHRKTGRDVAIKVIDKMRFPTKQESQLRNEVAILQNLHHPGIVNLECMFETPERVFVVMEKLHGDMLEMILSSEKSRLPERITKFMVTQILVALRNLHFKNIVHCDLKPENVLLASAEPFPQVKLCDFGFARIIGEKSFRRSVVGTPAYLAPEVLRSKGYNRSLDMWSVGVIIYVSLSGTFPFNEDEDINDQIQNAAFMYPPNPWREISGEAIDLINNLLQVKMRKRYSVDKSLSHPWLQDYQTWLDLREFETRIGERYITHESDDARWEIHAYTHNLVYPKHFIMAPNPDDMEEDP
Tyrosine-protein kinase Blk (Homo sapiens), sequence (P51451 2-505 limits assumed): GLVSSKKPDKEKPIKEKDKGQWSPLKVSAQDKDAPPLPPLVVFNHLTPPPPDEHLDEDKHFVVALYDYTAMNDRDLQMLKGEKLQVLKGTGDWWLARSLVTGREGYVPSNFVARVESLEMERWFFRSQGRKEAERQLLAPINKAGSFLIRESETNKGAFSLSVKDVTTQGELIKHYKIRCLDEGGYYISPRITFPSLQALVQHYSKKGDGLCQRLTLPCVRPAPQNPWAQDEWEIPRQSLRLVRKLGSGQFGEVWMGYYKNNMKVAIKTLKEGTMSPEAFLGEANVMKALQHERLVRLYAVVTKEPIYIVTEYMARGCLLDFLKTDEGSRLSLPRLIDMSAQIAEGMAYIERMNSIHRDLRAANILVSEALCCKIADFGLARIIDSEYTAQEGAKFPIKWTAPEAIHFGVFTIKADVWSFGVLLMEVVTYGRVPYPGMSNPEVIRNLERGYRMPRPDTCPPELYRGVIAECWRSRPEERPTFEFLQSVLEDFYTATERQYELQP
Serine/threonine-protein kinase Nek6 (Homo sapiens), sequence (Q9HC98 whole entry, the tested form may be a part): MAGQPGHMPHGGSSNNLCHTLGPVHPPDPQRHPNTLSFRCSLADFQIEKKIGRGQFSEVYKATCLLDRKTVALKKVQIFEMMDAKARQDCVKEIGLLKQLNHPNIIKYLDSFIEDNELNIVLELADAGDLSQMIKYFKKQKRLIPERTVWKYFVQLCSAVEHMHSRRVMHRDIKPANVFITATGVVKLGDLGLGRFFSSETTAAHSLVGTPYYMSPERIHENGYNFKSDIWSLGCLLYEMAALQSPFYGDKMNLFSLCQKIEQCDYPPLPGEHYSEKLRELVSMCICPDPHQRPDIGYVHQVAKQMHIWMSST
Tyrosine-protein kinase Tec (Homo sapiens), sequence (P42680 whole entry, the tested form may be a part): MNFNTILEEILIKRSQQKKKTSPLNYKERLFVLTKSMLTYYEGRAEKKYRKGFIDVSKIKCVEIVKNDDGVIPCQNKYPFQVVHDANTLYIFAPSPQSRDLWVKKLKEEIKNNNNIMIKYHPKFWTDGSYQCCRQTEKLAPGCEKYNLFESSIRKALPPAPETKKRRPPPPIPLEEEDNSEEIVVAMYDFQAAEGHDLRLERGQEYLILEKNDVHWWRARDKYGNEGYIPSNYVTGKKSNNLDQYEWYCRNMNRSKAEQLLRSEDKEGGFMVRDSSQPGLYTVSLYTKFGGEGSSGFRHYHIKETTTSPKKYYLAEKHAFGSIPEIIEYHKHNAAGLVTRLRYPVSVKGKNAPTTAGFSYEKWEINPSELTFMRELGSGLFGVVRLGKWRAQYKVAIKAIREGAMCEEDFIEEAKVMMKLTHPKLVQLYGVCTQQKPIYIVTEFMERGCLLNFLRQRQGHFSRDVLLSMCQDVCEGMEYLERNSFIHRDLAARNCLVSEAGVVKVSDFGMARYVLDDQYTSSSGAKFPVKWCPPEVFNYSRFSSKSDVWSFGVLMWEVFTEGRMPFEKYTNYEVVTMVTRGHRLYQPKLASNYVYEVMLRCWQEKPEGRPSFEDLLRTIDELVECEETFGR

COCCN[C@H]1CC[C@H](Nc2cc(-c3csc(NCC4(C#N)CCOCC4)n3)c(Cl)cn2)CC1
GI50 at 72 h [1]: 1100 nM | bioavailability [2]: 45% | Activity [3]: 77% | Activity [4]: 97% | Activity [5]: 100% | Activity [6]: 76% | Activity [7]: 96% | Activity [8]: 90% | Activity [9]: 99% | Activity [10]: 94% | Activity [11]: 95% | Activity [12]: 84% | Activity [13]: 89% | Activity [14]: 98% | Activity [15]: 92% | Activity [16]: 65% | Activity [17]: 66% | Activity [18]: 92% | Activity [19]: 64%
